Measurements published in PubChem BioAssay AID504491 (The Scripps Research Institute Molecular Screening Center, 2011).
The source made the active and inactive calls.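 How the source made its calls: active means inhibition of the target enzyme PAFAH2 of at least 50%, whatever the off-target enzymes show; inactive means PAFAH2 inhibition under 50%.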

How the values were obtained:
Assay in all cases: PAFAH2 inhibitors in proteome by ABPP, late-stage follow-up, selectivity assay, cell lysate, gel-based fluorescence ABPP, carbamate vs triazole urea (AID 504491)
APEH = details: BW5147 mouse T-cell proteome, gel ABPP FP-Rh, 30 min, at 20 µM, hits give high values
In short: (§1)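 Test system: soluble proteome from murine BW5147-derived T cells. Input: 1 mg/mL lysate protein. Buffer or medium: DPBS. Reagent: FP-Rh probe, 2 µM. Compound: one dose, 20 µM. Schedule: 30 min compound, 30 min probe, 25 °C. Signal: SDS-PAGE separation with in-gel fluorescence scanning. Benchmarks: DMSO high control, blank-gel background low control.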

ABHD11 = details: BW5147 mouse T-cell proteome, gel ABPP FP-Rh, 30 min, at 20 µM, hits give high values
In short: as §1

LYPLA1 = details: BW5147 mouse T-cell proteome, gel ABPP FP-Rh, 30 min, at 20 µM, hits give high values
In short: as §1

ESD = details: BW5147 mouse T-cell proteome, gel ABPP FP-Rh, 30 min, at 20 µM, hits give high values
In short: as §1

[1] = molecular target: Platelet-activating factor acetylhydrolase 2, cytoplasmic (Mus musculus) (UniProt Q8VDG7); details: BW5147 mouse T-cell proteome, gel ABPP FP-Rh, 30 min; PAFAH2; at 20 µM; hits give high values
Chain of Platelet-activating factor acetylhydrolase 2, cytoplasmic (Mus musculus) (Q8VDG7 whole entry, looked up): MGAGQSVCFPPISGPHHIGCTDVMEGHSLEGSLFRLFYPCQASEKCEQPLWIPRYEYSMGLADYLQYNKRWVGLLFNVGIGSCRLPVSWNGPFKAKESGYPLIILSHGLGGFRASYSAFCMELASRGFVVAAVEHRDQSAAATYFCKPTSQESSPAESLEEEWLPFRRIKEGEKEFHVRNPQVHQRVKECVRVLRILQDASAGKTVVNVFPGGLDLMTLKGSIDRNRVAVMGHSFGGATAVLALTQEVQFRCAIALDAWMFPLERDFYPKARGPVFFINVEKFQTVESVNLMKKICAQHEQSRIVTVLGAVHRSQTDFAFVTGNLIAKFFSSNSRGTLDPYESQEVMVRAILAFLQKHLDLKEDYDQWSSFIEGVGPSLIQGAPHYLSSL
In short: as §1

LYPLA2 = details: BW5147 mouse T-cell proteome, gel ABPP FP-Rh, 30 min, at 20 µM, hits give high values
In short: as §1

Row | inhibition (APEH) | inhibition (ABHD11) | inhibition (LYPLA1) | inhibition (ESD) | inhibition [1] | inhibition (LYPLA2) | SMILES
1 | 100% | 100% | 100% | 100% | 100% | 100% | O=C(N1CCCCC1)n1ccnn1
2 | 0% (inactive) | 100% | 0% (inactive) | 0% (inactive) | 0% (inactive) | 0% (inactive) | O=C(Oc1ccc([N+](=O)[O-])cc1)N1CCCCC1
